# In ChEMBL document CHEMBL1275591, “Cellular pharmacodynamics of the novel biaryloxazolidinone radezolid: studies with infected phagocytic and nonphagocytic cells, using Staphylococcus aureus, Staphylococcus epidermidis, Listeria monocytogenes, and Legionella pneumophila” (Antimicrob Agents Chemother, 2010):
# Key:
# Staphylococcus aureus [1] = assay: Antimicrobial activity against hospital acquired methicillin-resistant Staphylococcus aureus SA238 after 24 hrs; type: functional; conditions: SA238, 24 h
# Staphylococcus aureus [2] = assay: Antimicrobial activity against hospital acquired methicillin-resistant, vancomycin resistant Staphylococcus aureus VRS2 after 24 hrs; type: functional; conditions: VRS2, 24 h
# Staphylococcus aureus [3] = assay: Antimicrobial activity against linezolid-susceptible Staphylococcus aureus ATCC 33591 infected in THP1 cells assessed as log reduction in bacterial count after 24 hrs; type: functional, THP-1
# In short: (§1)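 Bacteria were phagocytosed by human THP-1 macrophage-like cells, then exposed to a range of drug concentrations for a fixed time: 24 h for S. aureus, S. epidermidis and L. monocytogenes, 48 h for L. pneumophila. Change in CFU versus the initial inoculum was fitted with a sigmoidal curve to give Emin, Emax (relative maximal efficacy), EC50 and static concentration (Cs).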
# Staphylococcus aureus [4] = assay: Antimicrobial activity against linezolid-susceptible Staphylococcus aureus NRS384 infected in THP1 cells assessed as log reduction in bacterial count after 24 hrs; type: functional, THP-1; in short: as §1
# Staphylococcus aureus [5] = assay: Antimicrobial activity against linezolid-susceptible Staphylococcus aureus NRS384 infected in THP1 cells after 24 hrs; type: functional, organism-based; conditions: NRS384, THP-1, 24 h; in short: as §1
# Staphylococcus aureus [6] = assay: Antimicrobial activity against linezolid-susceptible Staphylococcus aureus NRS18 infected in THP1 cells after 24 hrs; type: functional, organism-based; conditions: NRS18, THP-1, 24 h; in short: as §1
# Staphylococcus aureus [7] = assay: Antimicrobial activity against linezolid-susceptible Staphylococcus aureus SA238 infected in THP1 cells after 24 hrs; type: functional, organism-based; conditions: SA238, THP-1, 24 h; in short: as §1
# Staphylococcus aureus [8] = assay: Antimicrobial activity against linezolid-susceptible Staphylococcus aureus SA238 infected in HUVEC cells assessed as log reduction in bacterial count after 24 hrs; type: functional
# In short: (§2)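 S. aureus was internalized by adherent nonphagocytic cells: Calu-3, HUVEC, keratinocytes on collagen-coated wells, osteoblasts, or rat embryo fibroblasts. Inoculum was 5 × 10^7 to 1 × 10^8 bacteria/ml with 2 h phagocytosis (HUVEC: 2 × 10^6/ml, 1 h). Cells were then exposed to graded drug concentrations for 24 h. CFU change versus the original inoculum was fitted sigmoidally for Emax and Cs.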
# Staphylococcus aureus [9] = assay: Bacteriostatic activity against linezolid-susceptible Staphylococcus aureus SA238 infected in HUVEC cells after 24 hrs; type: functional
# In short: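 HUVEC were grown in endothelial growth medium on gelatin-treated flasks. They were infected with 2 × 10^6 bacteria/ml for 1 h phagocytosis, then exposed 24 h to graded antibiotic concentrations. CFU change from the initial inoculum was fitted to a sigmoidal curve to obtain the static concentration (Cs).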
# Staphylococcus aureus [10] = assay: Antimicrobial activity against linezolid-susceptible Staphylococcus aureus SA238 infected in Calu-3 cells assessed as log reduction in bacterial count after 24 hrs; type: functional; in short: as §2
# Staphylococcus aureus [11] = assay: Bacteriostatic activity against linezolid-susceptible Staphylococcus aureus SA238 infected in human osteoblasts cells after 24 hrs; type: functional
# In short: (§3)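 Adherent nonphagocytic cells were infected at 5 × 10^7 to 1 × 10^8 bacteria/ml with 2 h phagocytosis. Cells used: Calu-3 bronchial epithelium grown in uncoated flasks, neonatal foreskin keratinocytes on collagen-coated wells, primary human osteoblasts, and primary rat embryo fibroblasts. Antibiotic was then given over a concentration range for 24 h. Cs came from a sigmoidal fit of CFU change.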
# Staphylococcus aureus [12] = assay: Bacteriostatic activity against linezolid-resistant Staphylococcus aureus SA238L infected in rat fibroblast cells after 24 hrs; type: functional; in short: as §3
# [13] = Ratio of drug level for cellular to extracellular region of Staphylococcus aureus infected human Calu3 cells at 4 mg/liter after 2 hrs; type: ADME, cell-based; conditions: calu-3, 2 h
# In short: (§4)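 Cells were exposed to [14C]radezolid for 2 or 24 h. Cell-associated drug in lysates was measured by liquid scintillation counting (detection limit 0.003 mg/liter; linear 0.01–0.78 mg/liter). Content was normalised to cell protein (Lowry). It was converted to apparent cellular concentration at 5 μl per mg protein and expressed relative to the extracellular concentration.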
# [14] = Ratio of drug level for cellular to extracellular region of Staphylococcus aureus infected human osteoblast at 4 mg/liter after 2 hrs; type: ADME, cell-based; in short: as §4
# [15] = Ratio of drug level for cellular to extracellular region of Staphylococcus aureus infected rat fibroblast at 4 mg/liter after 24 hrs; type: ADME, cell-based; in short: as §4
# Staphylococcus aureus [16] = assay: Antimicrobial activity against Staphylococcus aureus ATCC 25923 infected in THP-1 cells assessed as log reduction in bacterial count at 1 mg/L after 5 hrs; type: functional
# In short: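 Time-course test with S. aureus ATCC 25923, either in Mueller-Hinton broth or after phagocytosis by THP-1 cells. Samples were taken over a 5 h incubation with drug at 1 mg/liter. Read-out was the change in CFU relative to the initial inoculum, reported as means.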
smiles,measurement,setting,value
CC(=O)NC[C@H]1CN(c2ccc(-c3ccc(CNCc4cnn[nH]4)cc3)c(F)c2)C(=O)O1 [RADEZOLID],MIC,Staphylococcus aureus [1],0.5 µg/mL
same,MIC,Staphylococcus aureus [2],2 µg/mL
same,log10cfu,Staphylococcus aureus [3],-0.56
same,log10cfu,Staphylococcus aureus [4],-0.61
same,EC50,Staphylococcus aureus [5],0.07 µg/mL
same,EC50,Staphylococcus aureus [6],0.09 µg/mL
same,EC50,Staphylococcus aureus [7],0.16 µg/mL
same,log10cfu,Staphylococcus aureus [8],0.6
same,Activity,Staphylococcus aureus [9],0.6 mg/L
same,log10cfu,Staphylococcus aureus [10],0.6
same,Activity,Staphylococcus aureus [11],0.6 mg/L
same,Activity,Staphylococcus aureus [12],0.6 mg/L
same,Ratio,[13],8.5
same,Ratio,[14],9.8
same,Ratio,[15],10.9
same,log10cfu,Staphylococcus aureus [16],0.5
